Data: ChEMBL document CHEMBL1142879, “Synthesis and biological evaluation of dialkylsubstituted maleic anhydrides as novel inhibitors of Cdc25 dual specificity phosphatases” (Eur J Med Chem, 2007)

Legend:
[1] = biological target: T1, M-phase inducer phosphatase 2 (Homo sapiens, UniProt P30305); assay: Inhibition of human GST-Cdc25B expressed in Escherichia coli BL21(DE3)
T1 sequence (P30305 whole entry): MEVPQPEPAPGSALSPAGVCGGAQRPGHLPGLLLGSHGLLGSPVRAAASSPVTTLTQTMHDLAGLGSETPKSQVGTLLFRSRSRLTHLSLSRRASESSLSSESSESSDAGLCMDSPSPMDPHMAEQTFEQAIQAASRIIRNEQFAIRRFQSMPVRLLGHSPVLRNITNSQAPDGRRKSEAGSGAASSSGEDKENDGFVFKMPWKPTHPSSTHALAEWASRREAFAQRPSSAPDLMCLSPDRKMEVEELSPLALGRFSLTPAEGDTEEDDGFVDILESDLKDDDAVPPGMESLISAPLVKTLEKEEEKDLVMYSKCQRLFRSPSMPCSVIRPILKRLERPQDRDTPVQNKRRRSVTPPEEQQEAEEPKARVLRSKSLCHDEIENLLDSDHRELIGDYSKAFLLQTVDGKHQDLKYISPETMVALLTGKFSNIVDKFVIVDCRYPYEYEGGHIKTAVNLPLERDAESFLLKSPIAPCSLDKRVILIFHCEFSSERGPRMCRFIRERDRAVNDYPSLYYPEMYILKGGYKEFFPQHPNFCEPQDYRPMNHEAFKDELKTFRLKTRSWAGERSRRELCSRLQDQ
Summary of the method: (§1)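 GST fusion proteins (full-length Cdc25A and Cdc25C; Cdc25B catalytic domain) were expressed in E. coli grown with ampicillin and induced with IPTG at OD600 0.4–0.6 for 5 h. They were purified on glutathione-agarose. Activity was measured with p-nitrophenyl phosphate as substrate across a range of inhibitor concentrations. IC50 is the mean ± SD of at least two independent experiments, each with four determinations per concentration.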

[2] = biological target: T2, M-phase inducer phosphatase 3 (Homo sapiens, UniProt P30307); assay: Inhibition of human GST-Cdc25C expressed in Escherichia coli BL21(DE3); summary of the method: as §1
T2 sequence (P30307 whole entry): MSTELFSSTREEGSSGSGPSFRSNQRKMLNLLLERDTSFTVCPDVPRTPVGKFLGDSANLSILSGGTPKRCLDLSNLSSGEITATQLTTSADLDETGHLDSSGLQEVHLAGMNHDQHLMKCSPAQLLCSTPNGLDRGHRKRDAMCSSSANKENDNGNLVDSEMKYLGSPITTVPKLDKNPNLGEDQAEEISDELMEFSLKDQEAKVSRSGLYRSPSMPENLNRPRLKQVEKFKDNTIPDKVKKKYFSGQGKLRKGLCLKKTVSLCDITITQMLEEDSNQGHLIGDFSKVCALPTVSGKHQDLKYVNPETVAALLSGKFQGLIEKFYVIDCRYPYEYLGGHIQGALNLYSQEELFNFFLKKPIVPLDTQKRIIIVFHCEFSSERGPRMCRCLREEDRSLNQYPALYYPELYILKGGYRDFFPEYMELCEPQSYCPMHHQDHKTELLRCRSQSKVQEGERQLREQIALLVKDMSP

[3] = Inhibition of horse liver alkaline phosphatase; design: species or system Equus caballus
Summary of the method: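 Phosphatase activity was read with p-nitrophenyl phosphate as substrate, following a previously described method.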

[4] = biological target: T3, M-phase inducer phosphatase 1 (Homo sapiens, UniProt P30304); assay: Inhibition of human GST-Cdc25A expressed in Escherichia coli BL21(DE3); summary of the method: as §1
T3 sequence (P30304 whole entry): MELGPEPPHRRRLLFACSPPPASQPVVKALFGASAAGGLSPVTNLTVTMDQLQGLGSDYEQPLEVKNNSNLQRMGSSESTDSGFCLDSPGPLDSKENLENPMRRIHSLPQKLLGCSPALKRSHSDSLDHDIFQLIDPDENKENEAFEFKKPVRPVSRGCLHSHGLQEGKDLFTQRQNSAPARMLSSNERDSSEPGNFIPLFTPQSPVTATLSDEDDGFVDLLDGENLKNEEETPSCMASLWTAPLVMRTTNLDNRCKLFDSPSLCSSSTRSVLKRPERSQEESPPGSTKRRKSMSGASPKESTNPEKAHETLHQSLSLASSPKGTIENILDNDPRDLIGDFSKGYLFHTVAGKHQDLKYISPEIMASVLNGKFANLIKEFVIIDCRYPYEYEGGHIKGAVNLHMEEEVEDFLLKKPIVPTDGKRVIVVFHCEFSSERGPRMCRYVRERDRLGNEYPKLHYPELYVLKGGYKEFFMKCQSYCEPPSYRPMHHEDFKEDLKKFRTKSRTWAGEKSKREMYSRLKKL

Row | Structure (SMILES) | IC50 [1] | IC50 [2] | IC50 [3] | IC50 [4]
1 | CCCCCCC1=C(CCC(=O)O)C(=O)OC1=O | > 100 µM | > 100 µM | > 100 µM | > 100 µM
2 | CCCCCCCCCCCCCC1=C(CCC(=O)O)C(=O)OC1=O | 8.7 µM | 5.7 µM | > 100 µM | 8.1 µM
3 | CCCCCCCC/C=C\CCCCCCCC1=C(CCC(=O)O)C(=O)OC1=O | 6.7 µM | 8.8 µM | > 100 µM | 4.5 µM
4 | CCCCCCCCCC1=C(CCC(=O)O)C(=O)OC1=O | > 100 µM | > 100 µM | > 100 µM | > 100 µM
5 | CCCCCCCCCCCCCCCC1=C(CCC(=O)O)C(=O)OC1=O | 7.6 µM | 8.6 µM | > 100 µM | 4.7 µM

The next lines start with the values.

Row | IC50 [1] | IC50 [2] | IC50 [3] | IC50 [4] | Structure (SMILES)
6 | > 100 µM | > 100 µM | > 100 µM | > 100 µM | CCCCCCCCC1=C(CCC(=O)O)C(=O)OC1=O
7 | 55.2 µM | 53.9 µM | > 100 µM | 44.4 µM | CCCCCCCCCCC1=C(CCC(=O)O)C(=O)OC1=O
8 | 11.6 µM | 12.6 µM | > 100 µM | 6.3 µM | CCCCCCCCCCCCCCC1=C(CCC(=O)O)C(=O)OC1=O
9 |  |  | > 100 µM |  | CCCCCCCCCCCCCCCCCC1=C(CCC(=O)O)C(=O)OC1=O
10 | 47.7 µM | > 100 µM | > 100 µM | 44.3 µM | CCCCCCCCCCCC1=C(CCC(=O)O)C(=O)OC1=O
